From ChEMBL document CHEMBL1139389, “Discovery of the Poly(ADP-ribose) polymerase (PARP) inhibitor 2-[(R)-2-methylpyrrolidin-2-yl]-1H-benzimidazole-4-carboxamide (ABT-888) for the treatment of cancer” (J Med Chem, 2009)

Columns and labels:
[1] = test system: B16-F10; assay: Antitumor activity against mouse B16F10 cells xenografted in C57BL/6 mouse assessed as tumor volume at 50 mg/kg/day, po after 14 days; format: functional
[2] = test system: B16-F10; assay: Antitumor activity against mouse B16F10 cells xenografted in C57BL/6 mouse assessed as growth inhibition at 50 mg/kg/day, po after 14 days relative to control; format: functional; details: B16-F10, 336 h, read-out: TGI
[3] = test system: B16-F10; assay: Antitumor activity against mouse B16F10 cells xenografted in C57BL/6 mouse assessed as tumor volume at 50 mg/kg/day, po after 17 days; format: functional
[4] = target: Poly [ADP-ribose] polymerase 2 (Homo sapiens, UniProt Q9UGN5); assay: Inhibition of human recombinant PARP2
[5] = Oral bioavailability in CD1 mouse at 10 mg/kg; format: ADME, organism-based; details: in vivo
Outline: (§1)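 Mouse PK: oral dose 10 mg/kg in 2.5% EtOH, 1 drop Tween-80, 25% PEG400 in PBS; iv dose 3 mg/kg in 2.5% EtOH, 5% DMSO, 1 drop Tween-80, 25% PEG400 in PBS. Oral bioavailability, iv half-life, oral AUC and Cmax derived from plasma profiles.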

[6] = Half life in CD1 mouse at 3 mg/kg, iv; format: ADME, organism-based; set-up: dose 3 mg/kg, route intravenous; details: in vivo; outline: as §1
[7] = AUC in CD1 mouse at 10 mg/kg, po; format: ADME, organism-based; set-up: dose 10 mg/kg, route oral; details: plasma; outline: as §1
[8] = Cmax in CD1 mouse at 10 mg/kg, po; format: ADME, organism-based; set-up: dose 10 mg/kg, route oral; details: in vivo; outline: as §1

Sequence of Poly [ADP-ribose] polymerase 2 (Q9UGN5 whole entry): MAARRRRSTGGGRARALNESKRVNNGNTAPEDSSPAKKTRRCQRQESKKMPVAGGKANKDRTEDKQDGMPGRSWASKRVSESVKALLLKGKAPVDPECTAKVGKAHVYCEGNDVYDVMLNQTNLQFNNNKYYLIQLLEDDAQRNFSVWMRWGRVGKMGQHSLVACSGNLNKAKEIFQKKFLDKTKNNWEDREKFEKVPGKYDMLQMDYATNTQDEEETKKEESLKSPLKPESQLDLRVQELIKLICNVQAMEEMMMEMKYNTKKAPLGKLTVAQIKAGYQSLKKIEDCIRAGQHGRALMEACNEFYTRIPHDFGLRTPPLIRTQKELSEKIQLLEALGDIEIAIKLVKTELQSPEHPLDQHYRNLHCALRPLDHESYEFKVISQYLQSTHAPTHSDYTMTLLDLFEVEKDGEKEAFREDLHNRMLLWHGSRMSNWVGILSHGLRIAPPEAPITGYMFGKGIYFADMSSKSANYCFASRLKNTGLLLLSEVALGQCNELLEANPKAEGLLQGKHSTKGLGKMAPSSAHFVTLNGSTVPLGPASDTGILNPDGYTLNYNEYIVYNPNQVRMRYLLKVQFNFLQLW

| SMILES | Ki [4] [nM] | bioavailability [5] [%] | half-life [6] [min] | AUC [7] [ng·h/mL] | Cmax [8] [ng/mL] | Activity [1] [mm3] | inhibition in vivo at 50 mg/kg/day [2] [%] | Activity [3] [mm3] |
| --- | --- | --- | --- | --- | --- | --- | --- | --- |
| Cn1nnc2c(C(N)=O)ncn2c1=O [TEMOZOLOMIDE] | – | – | – | – | – | 1198 | 65 | 2318 |
| C[C@]1(c2nc3c(C(N)=O)cc(F)cc3[nH]2)CCCN1 | 4 | 100 | 30 | 1500 | 1000 | – | – | – |

Continued, in another order:

| Ki [4] [nM] | bioavailability [5] [%] | half-life [6] [min] | AUC [7] [ng·h/mL] | Cmax [8] [ng/mL] | SMILES | Activity [1] [mm3] | inhibition in vivo at 50 mg/kg/day [2] [%] | Activity [3] [mm3] |
| --- | --- | --- | --- | --- | --- | --- | --- | --- |
| 2 | 20 | 72 | 400 | 100 | CC1(c2nc3c(C(N)=O)cccc3[nH]2)CCNCC1 | – | – | – |
| 2 | – | – | – | – | CC1(c2nc3c(C(N)=O)cccc3[nH]2)CCNC1 (stereo not drawn) | – | – | – |
| – | 36 | 33 | 200 | 100 | CN1CCCC1(C)c1nc2c(C(N)=O)cccc2[nH]1 (stereo not drawn) | – | – | – |
